Assay results from ChEMBL document CHEMBL4396918, “Identification of a potent small-molecule inhibitor of bacterial DNA repair that potentiates quinolone antibiotic activity in methicillin-resistant Staphylococcus aureus” (Bioorg Med Chem, 2019).
Activity calls are given as the source filed them. No cut-off for these calls is given here.

Key:
[1] = Ratio of EC50 for antibacterial activity against Escherichia coli K-12 BW25113 to EC50 for Staphylococcus aureus SH1000; type: functional
Staphylococcus aureus [2] = assay: Potentiation of ciprofloxacin-induced antibacterial activity against methicillin resistant Staphylococcus aureus USA300 JE2 assessed as fold reduction in ciprofloxacin EC50 incubated for 18 hrs in presence of 0.5 times MIC ciprofloxacin by broth microdilution method relative to ciprofloxacin; type: functional
[3] = molecular target: T1, DNA gyrase (Escherichia coli) (UniProt P0AES6+P0AES4); assay: Inhibition of Escherichia coli DNA gyrase (A2B2 tetramer) assessed as Fraction supercoiled at 12.5 uM using relaxed pBR322 as substrate preincubated for 30 mins followed by enzyme addition by SYBR staining-based agarose gel electrophoresis method; type: protein-complex assay
Procedure, shortened: (§1)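 Supercoiling of relaxed pBR322 by DNA gyrase, with products (relaxed, […], supercoiled) resolved by agarose gel electrophoresis. Supercoiled fraction quantified by densitometry. Mean ± SEM of 3 technical replicates.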

Escherichia coli = assay: Inhibition of Escherichia coli DNA topoisomerase IV using supercoiled pQE80L as substrate at 12.5 uM incubated for 30 mins by ethidium bromide staining-based agarose gel electrophoresis method
Staphylococcus aureus [4] = assay: Synergistic antibacterial activity against Staphylococcus aureus USA300 JE2 assessed as dose reduction index at 100 uM at 1:1 test compound to ciprofloxacin measured every 30 mins for 17 hrs; type: functional
Procedure, shortened: (§2)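 OD600 recorded over 17 h at 37 °C. Exponential-phase growth rate used for dose–response EC50 fitting. Combination index and dose-reduction index calculated by the Chou–Talalay method versus fraction affected.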

[5] = molecular target: T1, DNA gyrase (Escherichia coli); assay: Inhibition of Escherichia coli DNA gyrase (A2B2 tetramer) at 12.5 uM using relaxed pBR322 as substrate preincubated for 30 mins followed by enzyme addition by SYBR staining-based agarose gel electrophoresis method; type: protein-complex assay; procedure, shortened: as §1
Staphylococcus aureus [6] = assay: Synergistic antibacterial activity against Staphylococcus aureus USA300 JE2 assessed as ciprofloxacin dose reduction index at 100 uM at 1:1 test compound to ciprofloxacin measured every 30 mins for 17 hrs; type: functional; procedure, shortened: as §2
[7] = Inhibition of N-terminal his6-tagged AddB (unknown origin) expressed in Escherichia coli BL21 cells transformed with pET28 plasmid by Western blot based pull down assay
Procedure, shortened: (§3)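 Pulldown from E. coli SoluBL21 expressing StrepII-tagged AddA and His6-tagged AddB from pET28b+, induced overnight at 16 °C. Lysates were obtained by sonication and incubated with compound-functionalized Sepharose or DMSO-treated, Tris-quenched control beads. Beads were washed three times in lysis buffer and eluted in SDS-PAGE sample buffer. Western blots used anti-His6 and anti-StrepII detection.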

[8] = Inhibition of N-terminal strep2-tagged AddA (unknown origin) expressed in Escherichia coli BL21 cells transformed with pET28 plasmid by Western blot based pull down assay; procedure, shortened: as §3
[9] = system: Staphylococcus aureus subsp. aureus USA300; assay: Inhibition of AddAB in Staphylococcus aureus USA300 JE2 transformed with pCN34 PrecA-gfp reporter plasmid assessed as inhibition of SOS response by measuring reduction in green fluorescence per cell at 66 uM measured at 15 mins interval for 17 hrs by GFP reporter gene assay
Procedure, shortened: (§4)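 S. aureus JE2 carrying a recA-promoter GFP reporter. […] Cell number was read as OD600 and SOS activation as GFP fluorescence, then normalized as fluorescence per cell. Mean ± SEM, n = 3 biological replicates.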

[10] = system: Staphylococcus aureus subsp. aureus USA300; assay: Inhibition of AddAB in Staphylococcus aureus USA300 JE2 transformed with pCN34 PrecA-gfp reporter plasmid assessed as decrease in cell number at 66 uM measured at 15 mins interval for 17 hrs by GFP reporter gene assay; procedure, shortened: as §4
Staphylococcus aureus [11] = assay: Synergistic antibacterial activity against Staphylococcus aureus USA300 JE2 assessed as ciprofloxacin dose reduction index at 100 uM at 1:2 test compound to ciprofloxacin measured every 30 mins for 17 hrs; type: functional; procedure, shortened: as §2
Staphylococcus aureus [12] = assay: Synergistic antibacterial activity against Staphylococcus aureus USA300 JE2 assessed as dose reduction index at 100 uM at 1:2 test compound to ciprofloxacin measured every 30 mins for 17 hrs; type: functional; procedure, shortened: as §2
[13] = system: Staphylococcus aureus subsp. aureus USA300; conditions: JE2, 66 uM

Row | SMILES | Ratio EC50 [1] | fold change (FC) (Staphylococcus aureus [2]) | other results
1 | O=C(O)c1cn(C2CC2)c2cc(N3CCN(C(=S)Nc4cccc(C(F)(F)F)c4)CC3)c(F)cc2c1=O | 2 - 5 | >3 | 
2 | CCn1cc(C(=O)O)c(=O)c2cnc(N3CCN(C(=S)Nc4cc(Cl)cc(Cl)c4)CC3)nc21 | >50 | >4 | 
3 | CCn1cc(C(=O)O)c(=O)c2cnc(N3CCN(C(=S)Nc4cccc(F)c4)CC3)nc21 | >10 | >4 | 
4 | CCn1cc(C(=O)O)c(=O)c2cnc(N3CCN(C(=S)Nc4cccc(C(F)(F)F)c4)CC3)nc21 | >10 | >4 | Ratio [3]: 1.1; inhibition (Escherichia coli): inactive; Activity_index (Staphylococcus aureus [4]): 2.2; inhibition [5]: inactive; Activity_index (Staphylococcus aureus [6]): 1.8
5 | O=C(O)c1cn(C2CC2)c2cc(N3CCN(C(=O)Nc4ccccc4)CC3)c(F)cc2c1=O |  |  | inhibition [7]: inactive; inhibition [8]: inactive
6 | O=C(O)c1cn(C2CC2)c2cc(N3CCN(C(=S)Nc4cccc(Cl)c4)CC3)c(F)cc2c1=O | 2 - 5 | >3 | 
7 | O=C(O)c1cn(C2CC2)c2cc(N3CCN(C(=S)Nc4ccc(C(F)(F)F)cc4)CC3)c(F)cc2c1=O | 2 - 5 | >3 | Ratio [3]: 1.2; inhibition [7]: Active; inhibition (Escherichia coli): inactive; inhibition [9]: Active; inhibition [8]: Active; inhibition [10]: Active; inhibition [5]: inactive; Activity_index (Staphylococcus aureus [6]): 2.9
8 | CCn1cc(C(=O)O)c(=O)c2cnc(N3CCN(C(=S)Nc4cc(C(F)(F)F)cc(C(F)(F)F)c4)CC3)nc21 | >10 | >4 | 
9 | O=C(O)c1cn(C2CC2)c2cc(N3CCN(C(=S)Nc4cc(C(F)(F)F)cc(C(F)(F)F)c4)CC3)c(F)cc2c1=O |  | >4 | 
10 | O=C(O)c1cn(C2CC2)c2cc(N3CCN(C(=S)Nc4cc(Cl)cc(Cl)c4)CC3)c(F)cc2c1=O | 2 - 5 | >3 | 
11 | O=C(O)c1cn(C2CC2)c2cc(N3CCN(C(=S)Nc4cccc([N+](=O)[O-])c4)CC3)c(F)cc2c1=O |  | >4 | 
12 | O=C(O)c1cn(C2CC2)c2cc(N3CCN(C(=S)Nc4ccc([N+](=O)[O-])cc4)CC3)c(F)cc2c1=O |  | 20 | 
13 | CCn1cc(C(=O)O)c(=O)c2cnc(N3CCN(C(=S)Nc4cccc(Cl)c4)CC3)nc21 | >10 | >4 | Ratio [3]: 1.1; Activity_index (Staphylococcus aureus [11]): 2.2; Activity_index (Staphylococcus aureus [12]): 2; inhibition [5]: inactive
14 | O=C(O)c1cn(C2CC2)c2cc(N3CCNCC3)c(F)cc2c1=O |  |  | inhibition (Escherichia coli): Active; inhibition [13]: Active; inhibition [10]: Active
15 | CCn1cc(C(=O)O)c(=O)c2cnc(N3CCN(C(=O)Nc4ccccc4)CC3)nc21 |  | >4 | Ratio [3]: 1.1; inhibition (Escherichia coli): inactive; inhibition [5]: inactive
16 | CCn1cc(C(=O)O)c(=O)c2cnc(N3CCN(C(=S)Nc4ccc(C(F)(F)F)cc4)CC3)nc21 | >10 | >4 | 
17 | O=C(O)c1cn(C2CC2)c2cc(N3CCN(C(=S)Nc4cccc(F)c4)CC3)c(F)cc2c1=O | 2 - 5 | >3 | 
